Test results as given in ChEMBL document CHEMBL5724801, “EUbOPEN Chemogenomics Library - Multiplex” (2024).
Values joined by “and” are separate entries in the source; they are usually repeats but may differ in a detail not shown here. Equal entries are not always repeated.

Test system: U2OS
Test: Multiplex assay against U2OS
Type: toxicity, cell-based
Settings: human
Procedure, shortened: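 Four dyes were applied at seeding to live cells: Hoechst33342, BioTracker Green Microtubule Cytoskeleton Dye, MitoTracker Red and Annexin V Alexa Fluor 680. Imaging after compound addition used a CQ1 microscope at 37°C and 5% CO2. CellPathfinder machine-learning gating then sorted cells into Hoechst high-intensity objects or normal cells, normal cells into healthy, pyknosed or fragmented nuclei, and pyknosed cells into mitotic or apoptotic, with tubulin, mitochondrial-mass and membrane-permeability phenotypes given as per cents of healthy-nucleus cells.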

[1] = 12 h, 1 µM, compound concentration 1 uM
[2] = 12 h, 10 µM, compound concentration 10 uM
[3] = 24 h, 1 µM, compound concentration 1 uM
[4] = 24 h, 10 µM, compound concentration 10 uM
[5] = 48 h, 1 µM, compound concentration 1 uM
[6] = 48 h, 10 µM, compound concentration 10 uM

O=C(Nc1ccccc1Cl)c1cnc2ccc(C3CCNCC3)cn12.O=C(O)C(=O)O
Population Apoptotic (%) [1]: 34.62% and 26.09% | Population Fragmented Nuclei (%) [1]: 1.77% and 0.57% | Population Healthy Nuclei (%) [1]: 86.73% and 86.21% | Population Hoechst High Intensity Objects (%) [1]: 0% | Population Membrane Permeable-Phenotype (%) [1]: 0.77% and 5.33% | Population Mitochondria Different-Phenotype (%) [1]: 0% and 4% | Population Mitotic Cells (%) [1]: 65.38% and 73.91% | Population Normal (%) [1]: 100% | Population Pyknosed Nuclei (%) [1]: 11.5% and 13.22% | Population Tubulin-Different-Phenotype (%) [1]: 0.26% and 0.67% | Total Cell Count [1]: 452 and 174 | Population Apoptotic (%) [2]: 36.51% and 44.74% | Population Fragmented Nuclei (%) [2]: 2.48% and 4.95% | Population Healthy Nuclei (%) [2]: 81.93% and 76.24% | Population Hoechst High Intensity Objects (%) [2]: 0% | Population Membrane Permeable-Phenotype (%) [2]: 2.42% and 7.79% | Population Mitochondria Different-Phenotype (%) [2]: 0% and 9.09% | Population Mitotic Cells (%) [2]: 63.49% and 55.26% | Population Normal (%) [2]: 100% | Population Pyknosed Nuclei (%) [2]: 15.59% and 18.81% | Population Tubulin-Different-Phenotype (%) [2]: 5.14% and 3.25% | Total Cell Count [2]: 404 and 202 | Population Apoptotic (%) [3]: 38.71% and 50% | Population Fragmented Nuclei (%) [3]: 2.92% and 3.06% | Population Healthy Nuclei (%) [3]: 81.98% and 83.84% | Population Hoechst High Intensity Objects (%) [3]: 0% | Population Membrane Permeable-Phenotype (%) [3]: 0.79% and 4.17% | Population Mitochondria Different-Phenotype (%) [3]: 0% and 3.12% | Population Mitotic Cells (%) [3]: 61.29% and 50% | Population Normal (%) [3]: 100% | Population Pyknosed Nuclei (%) [3]: 15.1% and 13.1% | Population Tubulin-Different-Phenotype (%) [3]: 0.59% and 1.56% | Total Cell Count [3]: 616 and 229 | Population Apoptotic (%) [4]: 50% and 42.31% | Population Fragmented Nuclei (%) [4]: 3.44% and 5.18% | Population Healthy Nuclei (%) [4]: 75.51% and 63.75% | Population Hoechst High Intensity Objects (%) [4]: 0.2% and 0.4% | Population Membrane Permeable-Phenotype (%) [4]: 2.14% and 8.12% | Population Mitochondria Different-Phenotype (%) [4]: 0.8% and 10.62% | Population Mitotic Cells (%) [4]: 50% and 57.69% | Population Normal (%) [4]: 99.8% and 99.6% | Population Pyknosed Nuclei (%) [4]: 21.05% and 31.08% | Population Tubulin-Different-Phenotype (%) [4]: 4.02% and 2.5% | Total Cell Count [4]: 495 and 252 | Population Apoptotic (%) [5]: 50.86% and 56.25% | Population Fragmented Nuclei (%) [5]: 4.49% and 3.81% | Population Healthy Nuclei (%) [5]: 84.2% and 83.11% | Population Hoechst High Intensity Objects (%) [5]: 0% and 0.27% | Population Membrane Permeable-Phenotype (%) [5]: 2.09% and 5.57% | Population Mitochondria Different-Phenotype (%) [5]: 0% and 0.98% | Population Mitotic Cells (%) [5]: 49.14% and 43.75% | Population Normal (%) [5]: 100% and 99.73% | Population Pyknosed Nuclei (%) [5]: 11.32% and 13.08% | Population Tubulin-Different-Phenotype (%) [5]: 0.93% and 2.3% | Total Cell Count [5]: 1025 and 368 | Population Apoptotic (%) [6]: 54.92% and 58.04% | Population Fragmented Nuclei (%) [6]: 4.59% and 4.38% | Population Healthy Nuclei (%) [6]: 68.57% and 60.62% | Population Hoechst High Intensity Objects (%) [6]: 0.96% and 0% | Population Membrane Permeable-Phenotype (%) [6]: 5.07% and 11.34% | Population Mitochondria Different-Phenotype (%) [6]: 0.81% and 4.64% | Population Mitotic Cells (%) [6]: 45.08% and 41.96% | Population Normal (%) [6]: 99.04% and 100% | Population Pyknosed Nuclei (%) [6]: 26.84% and 35% | Population Tubulin-Different-Phenotype (%) [6]: 3.45% and 9.28% | Total Cell Count [6]: 726 and 320
